Sampled rows, rich in hits. Any-hit rate of the full collection: about 3.2%.
HTRA1 inhibitor – HTRA1 serine protease inhibitors, primary screen, biochemical, fluorescence polarization, HTS | Q92743 | recombinant HTRA1, FP-rhodamine activity-based probe | inhibition, % at 5.96 µM | 340,000 tested, 0.5% active; in the data active means inhibition above about 36%
LEDGF integ inh – blockers of LEDGF/p75-dependent integrase strand transfer – biochemical, TR-FRET, high throughput, primary screen; TR-FRET IN-LEDGF/p75 DNA integration, Eu/Cy5; inhibition, % at 3.7 µM; 370,000 tested, 0.64% active; AID 743269, 2014;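 active means inhibition above the screen-wide mean plus 3 SD, cut at about 13% in these data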;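 further: signal is the Cy5 over europium emission ratio at 671 and 618 nm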
PRMT1 FP inh – PRMT1 methyltransferase inhibitors, primary screen, biochemical, fluorescence polarization | Protein arginine N-methyltransferase 1 (Homo sapiens), Q99873 | recombinant PRMT1, activity-based probe fluorescence polarization | inhibition, % at 2.79 µM | 370,000 tested, 1.3% active;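 active means inhibition above about 21% made by adding two undisclosed values, limit read from the data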
mABHD4 FP – ABHD4 inhibitors, primary screen, biochemical, fluorescence polarization, mouse. (Lyso)-N-acylphosphatidylethanolamine lipase (Mus musculus), Q8VD66. 370,000 tested, 0.54% active. purified mABHD4, FP-Rh probe fluorescence polarization. AID 720543, 2013. inhibition, % at 8.92 µM;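 active means inhibition exceeding the mean over every tested compound plus 3 SD, cut at about 30% in these data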
Target sequence (Q8VD66 whole entry, looked up): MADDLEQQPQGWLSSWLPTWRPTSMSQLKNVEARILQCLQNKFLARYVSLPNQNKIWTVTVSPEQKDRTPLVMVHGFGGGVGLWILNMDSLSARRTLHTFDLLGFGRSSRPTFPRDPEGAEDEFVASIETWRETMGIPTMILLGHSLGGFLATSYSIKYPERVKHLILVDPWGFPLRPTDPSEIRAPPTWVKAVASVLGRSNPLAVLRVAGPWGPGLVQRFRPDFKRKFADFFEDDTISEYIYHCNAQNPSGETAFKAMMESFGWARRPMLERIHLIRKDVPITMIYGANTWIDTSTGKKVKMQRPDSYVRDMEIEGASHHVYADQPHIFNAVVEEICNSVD
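system = mouse ABHD4 enzyme, wild type | medium = HEPES pH 7.0, NaCl, Pluronic buffer | also added = FP-Rh probe | incubation = Enzyme–compound pre-incubation 45 min, then probe 60 min, both 25 °C | technique = fluorescence polarization, excitation 525 nm, emission 598 nm, BODIPY TMR filters | controls = S159A mutant high control, sample median low control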
rCAG binder – binders of r(CAG) RNA repeats, primary screen, biochemical, fluorescence; 370,000 tested, 1.3% active; AID 651821, 2012; r(CAG) RNA repeat, TO-PRO-1 dye displacement fluorescence; inhibition, % at 3 µM;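 active means inhibition above the plate cutoff, the mean of all test compounds on that plate plus 3 SD, cut at about 35% in these data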;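 further: higher means more dye released from RNA so lower well fluorescence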
DAGLB inh – DAGLB lipase inhibitors, primary screen, biochemical, fluorescence, HTS | 340,000 tested, 0.059% active | inhibition, % at 5.17 µM | Diacylglycerol lipase-beta (Homo sapiens), Q8NCG7 | HEK293T DAGLB membrane lysate, EnzChek fluorogenic substrate; in the data active means inhibition above about 34%
IN multimer act – HIV-1 IN multimer formation enhancers, counter-screen for LEDGF/p75 integration inhibitor project, biochemical, TR-FRET; shares compounds with LEDGF integ inh; TR-FRET HIV-1 integrase multimerization; activation, % at 7.7 µM; 2,000 tested, 17% active; AID 1053131, 2014; in the data active means activation above about 8.9%
TRFRET interf – TR-FRET optical interference artefacts, confirmation, artefact control for LEDGF/p75-dependent integration inhibitor project, biochemical, HIV-1 IN multimerization; shares compounds with LEDGF integ inh; TR-FRET optical interference counterscreen; inhibition, % at 7.7 µM; 2,000 tested, under 10 active; AID 1053135, 2014;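 active means inhibition above the mean over all tested compounds plus 3 SD, which no compound reached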
IN-LEDGF confirm – inhibitors of HIV-1 IN-LEDGF/p75 DNA integration, confirmation, biochemical, TR-FRET | shares compounds with LEDGF integ inh | TR-FRET LEDGF/p75-dependent HIV-1 integration | inhibition, % at 3.7 µM | 2,000 tested, 36% active; in the data active means inhibition above about 14%
Numbers stand for hits.

For Cc1cc(/C=C2\C(=O)NC(=O)N(c3cccc(F)c3)C2=O)c(C)n1-c1cc(C(=O)O)cc(C(=O)O)c1 the results were HTRA1 inhibitor inactive, LEDGF integ inh 39, PRMT1 FP inh inactive, mABHD4 FP inactive, rCAG binder inactive, DAGLB inh inactive, IN multimer act inactive, TRFRET interf inactive and IN-LEDGF confirm 24.
`C[C@@H]1C(=O)O[C@H]2[C@H](O)[C@]34[C@@H]5OC(=O)[C@]3(OC3OC(=O)[C@H](O)C34[C@H](C(C)(C)C)[C@@H]5O)[C@@]12O` (stereo partly specified) gave HTRA1 inhibitor inactive, LEDGF integ inh inactive, PRMT1 FP inh inactive, mABHD4 FP inactive, rCAG binder inactive and DAGLB inh inactive.
For Cc1cc(/C=C2\C(=O)NC(=O)N(c3ccc(Br)cc3)C2=O)c(C)n1-c1cc(C(=O)O)cc(C(=O)O)c1 the results were HTRA1 inhibitor inactive, LEDGF integ inh 44, PRMT1 FP inh inactive, mABHD4 FP inactive, rCAG binder inactive, DAGLB inh inactive, IN multimer act inactive, TRFRET interf inactive and IN-LEDGF confirm 31.
`CN1CCC(O)(c2ccccc2)C2CCCC21` (stereo unspecified) gave HTRA1 inhibitor inactive, LEDGF integ inh 37, PRMT1 FP inh inactive, mABHD4 FP inactive, rCAG binder inactive, DAGLB inh inactive, IN multimer act inactive, TRFRET interf inactive and IN-LEDGF confirm inactive.
`O=c1[nH]c(=O)n(Cc2ccco2)c(O)c1/C=N/N1CCCCC1` gave HTRA1 inhibitor inactive, LEDGF integ inh 23, PRMT1 FP inh inactive, mABHD4 FP inactive, rCAG binder inactive, DAGLB inh inactive, IN multimer act inactive, TRFRET interf inactive and IN-LEDGF confirm inactive.
Screening CCOC(=O)[C@]12Cc3ccccc3[C@H]1N(C(C)C)C(=O)c1cc(OC)ccc12 returned LEDGF integ inh inactive, PRMT1 FP inh inactive, mABHD4 FP inactive and rCAG binder inactive.
For COc1cc(C(c2c(C)[nH]n(-c3ccccc3)c2=O)c2c(C)[nH]n(-c3ccccc3)c2=O)cc(OC)c1OC the results were HTRA1 inhibitor inactive, LEDGF integ inh 43, PRMT1 FP inh inactive, mABHD4 FP inactive, rCAG binder inactive, DAGLB inh inactive, IN multimer act inactive, TRFRET interf inactive and IN-LEDGF confirm inactive.
Screening COc1cc2[nH]c(=O)n(-c3ccccc3)c(=O)c2cc1OC returned HTRA1 inhibitor inactive, LEDGF integ inh inactive, PRMT1 FP inh inactive, mABHD4 FP inactive, rCAG binder inactive and DAGLB inh inactive.
For O=C1NC(=O)C(=Cc2ccc(Cl)cc2)C(=O)N1 the results were LEDGF integ inh inactive, PRMT1 FP inh inactive, mABHD4 FP inactive and rCAG binder inactive.
Screening Nc1c(C(=O)NCCCc2ccccc2)c2nc3ccccc3nc2n1Cc1cccs1 returned HTRA1 inhibitor inactive, LEDGF integ inh 26, PRMT1 FP inh inactive, mABHD4 FP inactive, rCAG binder inactive, DAGLB inh inactive, IN multimer act inactive, TRFRET interf inactive and IN-LEDGF confirm inactive.
Screening Cc1cc(/C=C2/C(=O)NC(=O)N(Cc3ccco3)C2=O)c(C)n1-c1ccccc1 returned HTRA1 inhibitor inactive, LEDGF integ inh 53, PRMT1 FP inh inactive, mABHD4 FP inactive, rCAG binder inactive, DAGLB inh inactive, IN multimer act inactive, TRFRET interf inactive and IN-LEDGF confirm inactive.
Screening CN1C[C@H](CO)C=C2c3cccc4[nH]cc(c34)C[C@H]21 returned HTRA1 inhibitor inactive, LEDGF integ inh 16, PRMT1 FP inh 23, mABHD4 FP inactive, rCAG binder inactive, DAGLB inh inactive, IN multimer act inactive, TRFRET interf inactive and IN-LEDGF confirm inactive.
Screening CCOCCCn1c(N)c(C(=O)Nc2sc3c(c2C(=O)OC)CCCC3)c2nc3ccccc3nc21 returned HTRA1 inhibitor inactive, LEDGF integ inh 31, PRMT1 FP inh inactive, mABHD4 FP inactive, rCAG binder inactive, DAGLB inh inactive, IN multimer act inactive, TRFRET interf inactive and IN-LEDGF confirm inactive.
Screening CC(C)OCCCNC(=O)c1c(N)n(CC2CCCO2)c2nc3ccccc3nc12 (stereo unspecified) returned HTRA1 inhibitor inactive, LEDGF integ inh 29, PRMT1 FP inh inactive, mABHD4 FP inactive, rCAG binder inactive, DAGLB inh inactive, IN multimer act inactive, TRFRET interf inactive and IN-LEDGF confirm inactive.
CCc1ccc(N2C(=O)NC(=O)/C(=C/c3cccn3CCOc3ccc(C)cc3)C2=O)cc1 was read as HTRA1 inhibitor inactive, LEDGF integ inh inactive, PRMT1 FP inh inactive, mABHD4 FP inactive, rCAG binder inactive and DAGLB inh inactive.
N#CC1=C(N)Oc2c(c(=O)oc3ccccc23)C1c1ccc(OC(=O)N2CCOCC2)cc1 (stereo unspecified) was read as HTRA1 inhibitor inactive, LEDGF integ inh inactive, PRMT1 FP inh inactive, mABHD4 FP inactive, rCAG binder inactive and DAGLB inh inactive.
`COc1ccc(CN2Cc3cc(-c4ccc(OC)cc4)ccc3-n3nncc3C2)cc1` gave LEDGF integ inh 17, PRMT1 FP inh inactive, mABHD4 FP inactive, rCAG binder inactive, IN multimer act inactive, TRFRET interf inactive and IN-LEDGF confirm inactive.
Screening CCOC(=O)CCCCCNC(=O)c1c(O)[nH]c(=O)[nH]c1=O returned HTRA1 inhibitor inactive, LEDGF integ inh inactive, PRMT1 FP inh inactive, mABHD4 FP inactive, rCAG binder inactive and DAGLB inh inactive.
Screening CN1C2(C)c3ccccc3C1(c1ccccc1)c1ccccc12 returned LEDGF integ inh inactive, PRMT1 FP inh inactive, mABHD4 FP inactive and rCAG binder inactive.
CN=C1CN=C(c2ccc[nH]2)c2cc(Cl)ccc2N1 was read as LEDGF integ inh inactive, PRMT1 FP inh inactive and mABHD4 FP inactive.
